According to ChEMBL document CHEMBL1122483, “Synthesis and antihypertensive activity of substituted trans-4-amino-3,4-dihydro-2,2-dimethyl-2H-1-benzopyran-3-ols” (1983):

tested on: Rattus norvegicus; assay: Maximum fall in systolic blood pressure, intervals from 1 to 6 hours at a dose of 10 mg/kg administered per orally; type: functional, Artery; details: route oral
How it was run: (§1)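 DOCA/NaCl-treated hypertensive rats, kept at least 2 months after surgery (body weight 300–450 g), selected at systolic pressure of 160 mmHg or more. Compound given orally by dosing needle into the esophagus as a solution or suspension in 1% w/v methylcellulose. Systolic pressure measured by tail-cuff in restrained rats at 33.5 °C, before dosing and at intervals from 1 to 6 h; each reading was the mean of at least six recordings.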

Row | SMILES | Max fall in blood pressure
1 | CC1(C)Oc2ccc([N+](=O)[O-])cc2[C@@H](N2CCN(c3ccccc3)CC2)[C@@H]1O.Cl | 10 mmHg
2 | CC(O)c1ccc2c(c1)[C@@H](N1CCCCC1)[C@H](O)C(C)(C)O2.Cl (stereo partly specified) | 20 mmHg
3 | CC1(C)Oc2ccc([N+](=O)[O-])cc2[C@@H](N2CCOCC2)[C@@H]1O.Cl | 23 mmHg

tested on: Rattus norvegicus; assay: Maximum fall in systolic blood pressure, intervals from 1 to 6 hours at a dose of 100 mg/kg administered per orally; type: functional, Artery; details: route oral; how it was run: as §1

Row | SMILES | Max fall in blood pressure
4 | CC1(C)Oc2ccc(C(N)=O)cc2[C@@H](N2CCCC2)[C@@H]1O.CS(=O)(=O)O | 21 mmHg
5 | CC(C)(C)N[C@@H]1c2cc([N+](=O)[O-])ccc2OC(C)(C)[C@H]1O.CS(=O)(=O)O | 7 mmHg
6 | CS(=O)(=O)O.Cc1c([N+](=O)[O-])ccc2c1OC(C)(C)[C@@H](O)[C@@H]2N1CCCCC1 | 39 mmHg
7 | CC1(C)Oc2c(ccc3ccccc23)[C@@H](N2CCCC2)[C@@H]1O | 4 mmHg
8 | CN[C@@H]1c2cc([N+](=O)[O-])ccc2OC(C)(C)[C@H]1O.Cl | 43 mmHg
9 | COc1ccc2c(c1)[C@@H](N1CCCC1)[C@H](O)C(C)(C)O2.Cl | 17 mmHg
10 | CC1(C)Oc2ccc(Cl)cc2[C@@H](N2CCCCC2)[C@@H]1O.Cl | 69 mmHg
11 | CCN(CC)[C@@H]1c2cc([N+](=O)[O-])ccc2OC(C)(C)[C@H]1O.Cl | 54 mmHg
12 | CC1(C)Oc2ccc([N+](=O)[O-])cc2[C@@H](NCCCO)[C@@H]1O.Cl | 28 mmHg
13 | CC1(C)Oc2cc(C#N)ccc2[C@@H](N2CCCCC2)[C@@H]1O.Cl | 33 mmHg
14 | CC(C)N[C@@H]1c2cc([N+](=O)[O-])ccc2OC(C)(C)[C@H]1O.Cl | 36 mmHg
15 | CC1(C)Oc2ccc([N+](=O)[O-])cc2[C@@H](NCCO)[C@@H]1O.Cl | 27 mmHg
16 | CC1(C)Oc2ccccc2[C@@H](N2CCCC2)[C@@H]1O.Cl | 46 mmHg
17 | CC1(C)Oc2ccc([N+](=O)[O-])cc2[C@@H](NCC2CC2)[C@@H]1O.Cl | 13 mmHg
18 | CC1(C)Oc2ccc3ccccc3c2[C@@H](N2CCCCC2)[C@@H]1O.Cl | 4 mmHg
19 | CN(C)[C@@H]1c2cc([N+](=O)[O-])ccc2OC(C)(C)[C@H]1O.Cl | 29 mmHg
20 | CC1(C)Oc2ccc([N+](=O)[O-])cc2[C@@H](N)[C@@H]1O.Cl | 45 mmHg
21 | Cc1ccc2c(c1)[C@@H](N1CCCC1)[C@H](O)C(C)(C)O2.Cl | 9 mmHg
22 | CC1(C)Oc2cccc([N+](=O)[O-])c2[C@@H](N2CCCCC2)[C@@H]1O.Cl | 12 mmHg
23 | CC1(C)Oc2ccc([N+](=O)[O-])cc2[C@@H](N2CCOCC2)[C@@H]1O.Cl | 70 mmHg
24 | CC1(C)Oc2ccc(N)cc2[C@@H](N2CCCC2)[C@@H]1O.Cl.Cl | 6 mmHg
25 | CC1(C)Oc2ccc([N+](=O)[O-])cc2[C@@H](NCCN2CCCC2)[C@@H]1O.Cl.Cl | 23 mmHg

tested on: Rattus norvegicus; assay: Maximum fall in systolic blood pressure at interval from 1 to 6 hours at a dose of 300 mg/kg when administered perorally in rats; type: functional, Artery; details: route oral; how it was run: as §1

Row | SMILES | Max fall in blood pressure
26 | CC(C)N[C@@H]1c2cc([N+](=O)[O-])ccc2OC(C)(C)[C@H]1O.Cl | 69 mmHg

tested on: Rattus norvegicus; assay: Maximum fall in systolic blood pressure at interval from 1 to 6 hours at a dose of 30 mg/kg when administered perorally in rats; type: functional, Artery; details: route oral; how it was run: as §1

Row | SMILES | Max fall in blood pressure
27 | CN[C@@H]1c2cc([N+](=O)[O-])ccc2OC(C)(C)[C@H]1O.Cl | 21 mmHg
28 | COc1ccc2c(c1)[C@@H](N1CCCC1)[C@H](O)C(C)(C)O2.Cl | 29 mmHg
29 | CC1(C)Oc2ccc(Cl)cc2[C@@H](N2CCCCC2)[C@@H]1O.Cl | 7 mmHg
30 | CCN(CC)[C@@H]1c2cc([N+](=O)[O-])ccc2OC(C)(C)[C@H]1O.Cl | 34 mmHg
31 | CC1(C)Oc2cc(C#N)ccc2[C@@H](N2CCCCC2)[C@@H]1O.Cl | 7 mmHg
32 | CC1(C)Oc2ccccc2[C@@H](N2CCCC2)[C@@H]1O.Cl | 10 mmHg
33 | CC1CCC(C)N1[C@@H]1c2cc([N+](=O)[O-])ccc2OC(C)(C)[C@H]1O.Cl (stereo partly specified) | 26 mmHg
34 | CC(O)c1ccc2c(c1)[C@@H](N1CCCCC1)[C@H](O)C(C)(C)O2.Cl (stereo partly specified) | 115 mmHg
35 | CC1(C)Oc2ccc([N+](=O)[O-])cc2[C@@H](N)[C@@H]1O.Cl | 23 mmHg
36 | CC1(C)Oc2ccc([N+](=O)[O-])cc2[C@@H](N2CCOCC2)[C@@H]1O.Cl | 55 mmHg
